As a reminder, the IC50 is the concentration needed to halve the response being measured.

Experimental findings from ChEMBL document CHEMBL3861997 (Bioorg Med Chem, 2016) are described below.

Assay [1] in a line: Anticoagulant activity in rabbit plasma assessed as increase in prothrombin time. It counts as functional, Oryctolagus cuniculus. In a few lines: (§1)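 Concentration doubling clotting time (EC2x), human or rabbit plasma. Plasma from centrifugation at 2000 g, 10 min. Inhibitor stock in DMSO, serially diluted; clotting time measured in control plasma and plasma with five to seven inhibitor concentrations. PT run on temperature-controlled automated coagulation analyser with Thromborel-S reagent. Duplicate determinations at each concentration.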

Assay [2] is described as follows: Anticoagulant activity in healthy human plasma assessed as increase in activated partial thromboplastin time. It counts as functional.
Assay [3] is described as follows: Anticoagulant activity in healthy human plasma assessed as increase in prothrombin time. It counts as functional. In a few lines:
as §1

The nature of assay [4]: Anticoagulant activity in rabbit plasma assessed as increase in activated partial thromboplastin time. It counts as functional, Oryctolagus cuniculus.
For a further assay, the species on record is Rattus norvegicus. Put plainly: Antithrombotic activity in rat venous thrombus model assessed as inhibition of thrombus formation relative to control. It counts as functional. In a few lines: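 Rat venous stasis model: after 2 h the abdomen was reopened and the vena cava dissected longitudinally. Thrombus removed, held at 37 °C for 24 h, then dry weight measured.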

Another assay has as its target Coagulation factor X (Homo sapiens, UniProt P00742). Put plainly: Inhibition of human coagulation factor 10a assessed as reduction in p-nitroaniline cleavage from pefachrome substrate preincubated for 10 mins followed by substrate addition measured after 20 mins.

Coagulation factor X, sequence (P00742 41-179 limits assumed): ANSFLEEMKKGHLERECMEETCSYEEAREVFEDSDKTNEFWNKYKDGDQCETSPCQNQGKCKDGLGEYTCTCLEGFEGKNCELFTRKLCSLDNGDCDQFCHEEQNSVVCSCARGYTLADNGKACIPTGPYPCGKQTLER
Coagulation factor X, sequence (P00742 235-488 limits assumed): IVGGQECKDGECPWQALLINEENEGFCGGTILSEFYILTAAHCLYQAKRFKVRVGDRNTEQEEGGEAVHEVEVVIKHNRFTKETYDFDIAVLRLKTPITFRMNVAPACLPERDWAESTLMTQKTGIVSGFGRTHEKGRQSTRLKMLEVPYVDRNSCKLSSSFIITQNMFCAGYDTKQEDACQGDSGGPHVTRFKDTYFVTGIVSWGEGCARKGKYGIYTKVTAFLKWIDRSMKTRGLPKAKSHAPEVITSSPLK

For the compound `COc1ccc(-n2nc(-c3n[nH]c(C)n3)c3c2C(=O)N(c2ccc(N4CCCCC4=O)cc2)CC3)cc1`, the figures for the 2PT in assay [1] and in assay [3] were 1.9 µM and 1.6 µM, respectively. Moreover, the 2aPTT in assay [2] worked out at 3.7 µM; in assay [4], 3.2 µM.
Taken in the same sequence, the figures for `O=C1CCCCN1c1ccc(N2CCc3c(-c4nc[nH]n4)nn(-c4ccc(OC(F)F)cc4)c3C2=O)cc1` were 4 µM, 3.6 µM, 6.6 µM and 7.8 µM.
For `COc1ccc(-n2nc(-c3nc[nH]n3)c3c2C(=O)N(c2ccc(N4CCCCC4=O)cc2)CC3)cc1`, the 2PT in assay [1] is 0.7 µM; in assay [3], 0.5 µM. In addition, the 2aPTT in assay [2] was found to be 0.8 µM; in assay [4] it was 1.2 µM. In addition, the “inhibition (INH)” value in the assay listed under Rattus norvegicus is 99%. Besides, the IC50 on Coagulation factor X came to 150 nM.
On to `O=C1CCCCN1c1ccc(N2CCc3c(-c4nc[nH]n4)nn(-c4ccc(F)cc4)c3C2=O)cc1`, for which the results for the 2PT in assay [1] and in assay [3] were 2.8 µM and 1.8 µM, respectively. Also, the values for the 2aPTT in assay [2] and in assay [4] were 4.5 µM and 5.1 µM, respectively.
Taken in the same sequence, the figures for `COc1ccc(-n2nc(-c3n[nH]c(=O)n3-c3ccc(OC)cc3)c3c2C(=O)N(c2ccc(N4CCCCC4=O)cc2)CC3)cc1` were 9.2 µM, 14.8 µM, 21.3 µM and 19.2 µM.
Taken in the same sequence, the figures for `COc1ccc(-n2nc(-c3n[nH]c(C4CC4)n3)c3c2C(=O)N(c2ccc(N4CCCCC4=O)cc2)CC3)cc1` were 4.9 µM, 3.5 µM, 5.1 µM and 6 µM.
The corresponding values for `COc1ccc(-n2nc(-c3nncn3CCCN3CCOCC3)c3c2C(=O)N(c2ccc(N4CCCCC4=O)cc2)CC3)cc1` are 7.5 µM, 5.5 µM, 10.5 µM and 15 µM.
With `COc1ccc(-n2nc(-c3ncn(C)n3)c3c2CCN(c2ccc(N4CCCCC4=O)cc2)C3=O)cc1`, the values for the 2PT in assay [1] and in assay [3] were 0.9 µM and 0.8 µM, respectively. The 2aPTT was 1.9 µM in assay [2] and 3 µM in assay [4]. In the assay listed under Rattus norvegicus, the “inhibition (INH)” value is given as 65%. Moreover, the IC50 at Coagulation factor X was found to be 2400 nM.
As to `O=C1CCCCN1c1ccc(N2CCc3c(-c4nc[nH]n4)nn(-c4ccc(Cl)cc4)c3C2=O)cc1`, the results for the 2PT in assay [1] and in assay [3] were 4.2 µM and 4.3 µM, respectively. Moreover, the 2aPTT came to 8.4 µM in assay [2] and 9.9 µM in assay [4].
Taken in the same sequence, the figures for `CCN(CC)Cc1cccn1-c1nn(-c2ccc(OC)cc2)c2c1CCN(c1ccc(N3CCCCC3=O)cc1)C2=O` were 2.1 µM, 1.6 µM, 3.7 µM and 3.9 µM.
For the compound `COc1ccc(-n2nc(C(N)=O)c3c2C(=O)N(c2ccc(C4=NCCCN4)cc2)CC3)cc1`, the figures for the 2PT in assay [1] and in assay [3] were 1.1 µM and 0.9 µM, respectively. Further, the 2aPTT in assay [2] came to 1.1 µM; in assay [4], 2 µM. Besides, the “inhibition (INH)” value in the assay listed under Rattus norvegicus is listed as 82%. For the same compound, at Coagulation factor X, the IC50 was determined as 350 nM.
As to `COc1ccc(-n2nc(-c3n[nH]c(=O)n3-c3ccccc3)c3c2C(=O)N(c2ccc(N4CCCCC4=O)cc2)CC3)cc1`, the 2PT amounted to 13.3 µM in assay [1] and 12.9 µM in assay [3]. In addition, the 2aPTT amounted to 20.3 µM in assay [2] and 22.1 µM in assay [4].
The corresponding values for `COCc1nc(-c2nn(-c3ccc(OC)cc3)c3c2CCN(c2ccc(N4CCCCC4=O)cc2)C3=O)n[nH]1` are 3 µM, 2.4 µM, 4.1 µM and 6 µM.
In the case of `COc1ccc(-n2nc(-c3nncn3CCN(C)C)c3c2C(=O)N(c2ccc(N4CCCCC4=O)cc2)CC3)cc1`, the 2PT in assay [1] worked out at 4.4 µM; in assay [3], 3.9 µM. Besides, the values for the 2aPTT in assay [2] and in assay [4] were 7 µM and 8 µM, respectively.
As to `COc1ccc(-n2nc(-c3n[nH]c(C4CCCO4)n3)c3c2C(=O)N(c2ccc(N4CCCCC4=O)cc2)CC3)cc1` (configuration not stated), the 2PT was found to be 5 µM in assay [1] and 3.9 µM in assay [3]. In addition, the 2aPTT in assay [2] stood at 6.3 µM; in assay [4], 7.9 µM.
`COc1ccc(-n2nc(C(N)=O)c3c2C(=O)N(c2ccc(N4CCCCC4=O)cc2)CC3)cc1` [APIXABAN]: the 2PT in assay [1] worked out at 0.6 µM; in assay [3], 0.8 µM. Also, the 2aPTT in assay [2] is 0.9 µM; in assay [4], 1.4 µM. The “inhibition (INH)” value in the assay filed under Rattus norvegicus is given as 96%.
As for `COc1ccc(-n2nc(-c3ncnn3C)c3c2CCN(c2ccc(N4CCCCC4=O)cc2)C3=O)cc1`, the 2PT in assay [1] worked out at 4.1 µM; in assay [3], 3.3 µM. For the same compound, the values for the 2aPTT in assay [2] and in assay [4] were 10 µM and 15.1 µM, respectively.
Taken in the same sequence, the figures for `COc1ccc(-n2nc(-c3n[nH]c(=O)n3-c3ccccc3C(F)(F)F)c3c2C(=O)N(c2ccc(N4CCCCC4=O)cc2)CC3)cc1` were 17.9 µM, 16.8 µM, 30.1 µM and 32.1 µM.
Taken in the same sequence, the figures for `COc1ccc(-n2nc(-n3cccc3CN(C)C)c3c2C(=O)N(c2ccc(N4CCCCC4=O)cc2)CC3)cc1` were 1.9 µM, 1.5 µM, 3.5 µM and 3.2 µM.
With `COc1ccc(-n2nc(-c3nncn3CCCN(C)C)c3c2C(=O)N(c2ccc(N4CCCCC4=O)cc2)CC3)cc1`, the 2PT amounted to 5.7 µM in assay [1] and 4.5 µM in assay [3]. Further, the figures for the 2aPTT in assay [2] and in assay [4] were 9 µM and 10.1 µM, respectively.
Taken in the same sequence, the figures for `CCN(CC)CCCn1cnnc1-c1nn(-c2ccc(OC)cc2)c2c1CCN(c1ccc(N3CCCCC3=O)cc1)C2=O` were 6.1 µM, 5 µM, 10 µM and 11.1 µM.
On to `COc1ccc(-n2nc(C(N)=O)c3c2C(=O)N(c2ccc(C4=NCCN4)cc2)CC3)cc1`, for which the 2PT turned out to be 0.7 µM in assay [1] and 0.9 µM in assay [3]. Besides, the 2aPTT in assay [2] is 0.9 µM; in assay [4], 1 µM. The “inhibition (INH)” value in the assay listed under Rattus norvegicus is reported as 66%. The IC50 at Coagulation factor X was 1990 nM.
As to `O=C1CCCCN1c1ccc(N2CCc3c(-c4nc[nH]n4)nn(-c4ccc(Br)cc4)c3C2=O)cc1`, the results for the 2PT in assay [1] and in assay [3] were 7.9 µM and 6.4 µM, respectively. Moreover, the 2aPTT in assay [2] was found to be 11.3 µM; in assay [4] it was 10.2 µM.
Taken in the same sequence, the figures for `O=C1CCCCN1c1ccc(N2CCc3c(-c4nc[nH]n4)nn(-c4ccc(OC(F)(F)F)cc4)c3C2=O)cc1` were 6.4 µM, 5.5 µM, 10.5 µM and 12 µM.
For `COc1ccc(-n2nc(-c3n[nH]c(C(C)(C)C)n3)c3c2C(=O)N(c2ccc(N4CCCCC4=O)cc2)CC3)cc1`, the 2PT in assay [1] turned out to be 1.4 µM; in assay [3], 1 µM. Also, the 2aPTT in assay [2] was determined as 2.3 µM; in assay [4], 4.1 µM. Besides, the “inhibition (INH)” value in the assay filed under Rattus norvegicus stood at 70%. In addition, the IC50 at Coagulation factor X turned out to be 850 nM.
Regarding `COc1ccc(-n2nc(-n3cccc3CN3CCOCC3)c3c2C(=O)N(c2ccc(N4CCCCC4=O)cc2)CC3)cc1`, the 2PT in assay [1] worked out at 1.7 µM; in assay [3], 1.1 µM. Moreover, the 2aPTT turned out to be 2.4 µM in assay [2] and 3.9 µM in assay [4]. Moreover, the “inhibition (INH)” value in the assay filed under Rattus norvegicus is 57%. Moreover, on Coagulation factor X, the IC50 came out at 2400 nM.
